The nature of experiment [1]: Inhibitory concentration towards rat mitochondrial F1F0-ATP synthase using a hexokinase / glucose-6-phosphate dehydrogenase coupled assay. The method, boiled down: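 ATP synthesis was run in 10 mM HEPES pH 8. Diluted enzyme was mixed with glucose, MgCl2, KPO4, potassium succinate and AMP (to block adenylate kinase) and incubated 30 min with gentle shaking. Inhibitor was then added from 50% DMSO (final DMSO 5%) for 15 min. Coupling enzymes started the reaction, and the rise in A340 was monitored.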

For experiment [2], the target named is Mitochondrial F1F0 ATP synthase (Rattus norvegicus). Briefly: Inhibitory concentration towards rat mitochondrial F1F0 ATP hydrolase using a pyruvate kinase / lactate dehydrogenase system.
Experiment [3] is described as follows: Inhibitory concentration towards rat mitochondrial F1F0-ATP synthase using a pyruvate kinase / lactate dehydrogenase system.

Structures are written as SMILES. Some results are limits rather than exact numbers.

A word on the IC50: it is the concentration needed to halve the response being measured.

`CC1(C)Oc2ccc(S(=O)(=O)N3CCCCC3)cc2[C@H](N(Cc2ncc[nH]2)c2ccc(Cl)cc2)[C@H]1O` had an IC50 in experiment [1] of 18 µM.

With `CC1(C)Oc2ccc(C#N)cc2[C@H](/N=C(/NC#N)Nc2ccc(Cl)cc2)[C@H]1O`, the 50% inhibitory concentration (IC50) was 12 µM in experiment [1] and over 100 µM in experiment [2].

`CC1(C)Oc2ccc(C#N)cc2[C@@H](N(Cc2ncc[nH]2)c2ccc(Cl)cc2)[C@@H]1O`: the IC50 in experiment [1] is 3.8 µM; in experiment [2], 0.24 µM.

Regarding `CC1(C)Oc2ccc(C#N)cc2[C@H](N(Cc2ncco2)c2ccccc2)[C@H]1O`, in experiment [2], the IC50 is over 100 µM.

Consider `CC1(C)Oc2ccc(C#N)cc2[C@@H](N(Cc2ncc[nH]2)c2ccccc2)[C@@H]1O`, for which the IC50 in experiment [2] was found to be 4.2 µM.

Take `CC1(C)Oc2ccc(C#N)cc2[C@H](N(Cc2ncc[nH]2)c2ccccc2)[C@H]1O`: in experiment [2], the concentration for half-maximal inhibition (IC50) was 2 µM.

`CC1(C)Oc2ccc(C#N)cc2[C@@H](/N=C(\NC#N)Nc2ccc(Cl)cc2)[C@@H]1O`: the IC50 in experiment [1] was 30 µM; in experiment [3], over 100 µM.

As to `CC1(C)Oc2ccc(C#N)cc2C(N(Cc2ncc[nH]2)c2ccc(Cl)cc2)C1O` (racemic), in experiment [2], the IC50 is 470 µM.

As to `CC1(C)Oc2ccc(C#N)cc2C(Nc2ccc(Cl)cc2)C1O` (racemic), the IC50 in experiment [2] came out at 45 µM.

`CC1(C)Oc2ccc(C#N)cc2[C@H](N(Cc2ncc[nH]2)c2ccc(Cl)cc2)[C@H]1O` [BMS-191095]: the IC50 came to 4 µM in experiment [1] and 0.48 µM in experiment [2].

`COc1ccc(Cl)cc1C(=O)NCCc1ccc(S(=O)(=O)NC(=O)NC2CCCCC2)cc1` [GLYBURIDE] yielded an IC50 in experiment [1] of over 100 µM.

These data come from ChEMBL document CHEMBL1148474, “Small molecule mitochondrial F1F0 ATPase hydrolase inhibitors as cardioprotective agents. Identification of 4-(N-arylimidazole)-substituted benzopyran derivatives as selective hydrolase inhibitors” (J Med Chem, 2004).
